Test results as given in ChEMBL document CHEMBL1821640, “Novel 1,2,3-triazole derivatives for use against Mycobacterium tuberculosis H37Rv (ATCC 27294) strain” (J Med Chem, 2011).
Converted amounts (≈) assume the structure as drawn.

Tests used:
[1] = test system: Mycobacterium tuberculosis; test: Antimicrobial activity against Mycobacterium tuberculosis H37Rv ATCC 27294 after 5 days by Microplate Alamar blue assay; assay type: functional; conditions: H37Rv ATCC 27294, 120 h
Summary of the method: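 M. tuberculosis H37Rv grown 24 h at 37 °C, 150 rpm, in Middlebrook 7H9 + 10% OADC, washed, set to 0.1 McFarland and diluted 1:25. Two-fold dilutions in 7H9, final […], 5 days at 37 °C. Resazurin (Alamar Blue)/10% Tween 80 added for 24 h. MIC is the lowest concentration preventing a blue-to-pink change. Triplicates averaged.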

[2] = Cytotoxicity against african green monkey BGMK cells after 24 hrs by MTT assay; assay type: cell-based; conditions: chlorocebus aethiops, read-out: MLD50
[3] = Selectivity index, ratio of MDL50 for human HepG2 cells to MIC for Mycobacterium tuberculosis H37Rv ATCC 27294; assay type: functional
[4] = Selectivity index, ratio of MDL50 for african green monkey BGM cells to MIC for Mycobacterium tuberculosis H37Rv ATCC 27294; assay type: functional
[5] = Cytotoxicity against human HepG2 cells after 24 hrs by MTT assay; assay type: cell-based; conditions: read-out: MLD50
Summary of the method: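 HepG2 cells kept in RPMI 1640 with 10% heat-inactivated FCS and gentamicin at 37 °C under 5% CO2. Seeded at 5 × 10^3 cells/well and allowed to adhere for 18 h. Exposed to compound at 200–25 μg/mL for 24 h, then MTT (5 mg/mL solution) for 3 h. Absorbance is taken as % of untreated control after background subtraction, and MLD50 is derived.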

Row | Compound | MIC [1] | CC50 at 24 h [2] [µg/mL] | Ratio [3] | Ratio [4] | CC50 at 24 h [5] [µg/mL]
1 | OCc1cn(-c2ccccc2)nn1 | > 100 µg/mL |  |  |  | 
2 | OCc1cn(-c2ccc(Cl)cc2)nn1 | > 100 µg/mL |  |  |  | 
3 | O=C(N/N=C/c1cn(-c2ccc(F)cc2)nn1)c1ccncc1 | 4 µM | > 1000 | >800 | >800 | > 1000
4 | OCc1cn(-c2ccc(F)cc2)nn1 | > 100 µg/mL |  |  |  | 
5 | OCc1cn(-c2cccc(Cl)c2)nn1 | > 100 µg/mL |  |  |  | 
6 | OCc1cn(-c2ccccc2Cl)nn1 | > 100 µg/mL |  |  |  | 
7 | Cc1ccc(-n2cc(CO)nn2)cc1 | > 100 µg/mL |  |  |  | 
8 | Cc1cccc(-n2cc(CO)nn2)c1 | > 100 µg/mL |  |  |  | 
9 | Cc1ccccc1-n1cc(CO)nn1 | > 100 µg/mL |  |  |  | 
10 | O=[N+]([O-])c1ccc(-n2cc(CO)nn2)cc1 | > 100 µg/mL |  |  |  | 
11 | COc1ccc(-n2cc(CO)nn2)cc1 | > 100 µg/mL |  |  |  | 
12 | COc1cccc(-n2cc(CO)nn2)c1 | > 100 µg/mL |  |  |  | 
13 | COc1ccccc1-n1cc(CO)nn1 | > 100 µg/mL |  |  |  | 
14 | OCc1cn(-c2ccc(Cl)c(Cl)c2)nn1 | > 100 µg/mL |  |  |  | 
15 | OCc1cn(-c2cc(Cl)ccc2Cl)nn1 | > 100 µg/mL |  |  |  | 
16 | OCc1cn(-c2cc(Cl)cc(Cl)c2)nn1 | > 100 µg/mL |  |  |  | 
17 | N#Cc1ccc(-n2cc(CO)nn2)cc1 | > 100 µg/mL |  |  |  | 
18 | N#Cc1cccc(-n2cc(CO)nn2)c1 | > 100 µg/mL |  |  |  | 
19 | OCc1cn(-c2ccc(Br)cc2)nn1 | > 100 µg/mL |  |  |  | 
20 | Nc1nnc(-c2cccc(-n3cc(CO)nn3)c2)s1 | > 100 µg/mL |  |  |  | 
21 | O=Cc1cn(-c2ccccc2)nn1 | 144 µM |  |  |  | 
22 | O=Cc1cn(-c2ccc(F)cc2)nn1 | 131 µM |  |  |  | 
23 | O=Cc1cn(-c2ccc(Cl)cc2)nn1 | 60.2 µM | 97 (≈ 467 µM) | 6 | 8 | 71 (≈ 342 µM)

Row | Compound | MIC [1] | CC50 at 24 h [2] [µg/mL] | Ratio [3] | Ratio [4] | CC50 at 24 h [5] [µg/mL]
24 | O=Cc1cn(-c2ccccc2Cl)nn1 | 241 µM |  |  |  | 
25 | Cc1ccc(-n2cc(C=O)nn2)cc1 | 66.7 µM |  |  |  | 
26 | Cc1cccc(-n2cc(C=O)nn2)c1 | 134 µM |  |  |  | 
27 | Cc1ccccc1-n1cc(C=O)nn1 | 267 µM |  |  |  | 
28 | O=Cc1cn(-c2ccc([N+](=O)[O-])cc2)nn1 | 115 µM |  |  |  | 
29 | COc1ccc(-n2cc(C=O)nn2)cc1 | 123 µM |  |  |  | 
30 | COc1cccc(-n2cc(C=O)nn2)c1 | 123 µM |  |  |  | 
31 | COc1ccccc1-n1cc(C=O)nn1 | 246 µM |  |  |  | 
32 | O=Cc1cn(-c2ccc(Cl)c(Cl)c2)nn1 | 207 µM |  |  |  | 
33 | O=Cc1cn(-c2cc(Cl)ccc2Cl)nn1 | > 100 µg/mL |  |  |  | 
34 | O=C(N/N=C/c1cn(-c2ccccc2)nn1)c1ccncc1 | 8.5 µM | > 1000 | >400 | >400 | > 1000
35 | O=C(N/N=C/c1cn(-c2ccc(Cl)cc2)nn1)c1ccncc1 | 1.8 µM | > 1000 | >1612 | >1612 | > 1000
36 | O=C(N/N=C/c1cn(-c2cccc(Cl)c2)nn1)c1ccncc1 | 1.8 µM | > 1000 | >1612 | >1612 | > 1000
37 | O=C(N/N=C/c1cn(-c2ccccc2Cl)nn1)c1ccncc1 | 3.8 µM | > 1000 | 210 | >800 | 263 (≈ 805 µM)
38 | Cc1ccc(-n2cc(/C=N/NC(=O)c3ccncc3)nn2)cc1 | 4 µM | > 1000 | 94 | >800 | 118 (≈ 385 µM)
39 | Cc1cccc(-n2cc(/C=N/NC(=O)c3ccncc3)nn2)c1 | 2 µM | 262 (≈ 855 µM) | 200 | 422 | 124 (≈ 405 µM)
40 | Cc1ccccc1-n1cc(/C=N/NC(=O)c2ccncc2)nn1 | 8.1 µM | > 1000 | 126 | 400 | 314 (≈ 1030 µM)
41 | O=C(N/N=C/c1cn(-c2ccc([N+](=O)[O-])cc2)nn1)c1ccncc1 | 1.8 µM | > 1000 | >1612 | >1612 | > 1000
42 | COc1ccc(-n2cc(/C=N/NC(=O)c3ccncc3)nn2)cc1 | 7.7 µM | > 1000 | >400 | >400 | > 1000
43 | COc1cccc(-n2cc(/C=N/NC(=O)c3ccncc3)nn2)c1 | 3.8 µM | > 1000 |  | >800 | 
44 | COc1ccccc1-n1cc(/C=N/NC(=O)c2ccncc2)nn1 | 1.9 µM | > 1000 | >1612 | >1612 | > 1000
45 | O=C(N/N=C/c1cn(-c2ccc(Cl)c(Cl)c2)nn1)c1ccncc1 | 6.9 µM | > 1000 | >400 | >400 | > 1000
46 | O=C(N/N=C/c1cn(-c2cc(Cl)ccc2Cl)nn1)c1ccncc1 | 3.4 µM | > 1000 | >800 | >800 | > 1000

Row | Compound | MIC [1] | CC50 at 24 h [2] [µg/mL] | Ratio [3] | Ratio [4] | CC50 at 24 h [5] [µg/mL]
47 | COC(=O)c1cn(-c2cc(Cl)cc(Cl)c2)nn1 | > 100 µg/mL |  |  |  | 
48 | FC(F)(F)c1cn(-c2cc(Cl)cc(Cl)c2)nn1 | 177 µM |  |  |  | 
49 | FCc1cn(-c2ccc(Cl)cc2)nn1 | 472 µM |  |  |  | 
50 | FCc1cn(-c2cccc(Cl)c2)nn1 | 472 µM |  |  |  | 
51 | FCc1cn(-c2cc(Cl)cc(Cl)c2)nn1 | 406 µM |  |  |  | 
52 | N#Cc1ccc(-n2cc(CF)nn2)cc1 | > 100 µg/mL |  |  |  | 
53 | N#Cc1cccc(-n2cc(CF)nn2)c1 | > 100 µg/mL |  |  |  | 
54 | FCc1cn(-c2ccc(Br)cc2)nn1 | 390 µM |  |  |  | 
55 | Nc1nnc(-c2cccc(-n3cc(C(F)F)nn3)c2)s1 | 340 µM |  |  |  | 
56 | C=Cc1cn(-c2ccccc2)nn1 | > 100 µg/mL |  |  |  | 
57 | C=Cc1cn(-c2ccc(Cl)cc2)nn1 | 243 µM |  |  |  | 
58 | C=Cc1cn(-c2ccc([N+](=O)[O-])cc2)nn1 | > 100 µg/mL |  |  |  | 
59 | C=Cc1cn(-c2ccc(OC)cc2)nn1 | 244 µM |  |  |  | 
60 | C=Cc1cn(-c2ccccc2OC)nn1 | > 100 µg/mL |  |  |  | 
61 | C=Cc1cn(-c2ccc(Cl)c(Cl)c2)nn1 | > 100 µg/mL |  |  |  | 
62 | C=Cc1cn(-c2cc(Cl)ccc2Cl)nn1 | 13 µM | > 1000 | >321 | >321 | > 1000
63 | O=Cc1cn(-c2cccc(Cl)c2)nn1 | 121 µM |  |  |  | 
64 | FC(F)c1cn(-c2cccc(Cl)c2)nn1 | > 100 µg/mL |  |  |  | 
65 | N#Cc1cccc(-n2cc(C(F)F)nn2)c1 | 114 µM |  |  |  | 
66 | NNC(=O)c1ccncc1 [ISONIAZID] | 0.437 µM |  |  |  | 
67 | CO[C@H]1/C=C/O[C@@]2(C)Oc3c(C)c(O)c4c(O)c(c(/C=N/N5CCN(C)CC5)c(O)c4c3C2=O)NC(=O)/C(C)=C\C=C\[C@H](C)[C@H](O)[C@@H](C)[C@@H](O)[C@@H](C)[C@H](OC(C)=O)[C@@H]1C [RIFAMPIN] | 1.21 µM |  |  |  | 
